# Legend:
# Clavispora lusitaniae = assay: Antifungal activity against Candida lusitaniae ATCC 42720 by broth microdilution assay; format: functional
# Aspergillus niger = assay: Antifungal activity against Aspergillus niger ATCC 9042 by broth microdilution assay; format: functional
# HepG2 [1] = assay: Cytotoxicity against human HepG2 cells at 50 uM by neutral red uptake assay; format: functional
# Aspergillus fumigatus = assay: Antifungal activity against Aspergillus fumigatus ATCC 16424 by broth microdilution assay; format: functional
# Candida tropicalis = assay: Antifungal activity against Candida tropicalis ATCC 750 by broth microdilution assay; format: functional
# Candida albicans [2] = assay: Antifungal activity against Candida albicans ATCC 36082 by broth microdilution assay; format: functional
# Pichia kudriavzevii = assay: Antifungal activity against Candida krusei ATCC 6528 by broth microdilution assay; format: functional
# Candida parapsilosis = assay: Antifungal activity against Candida parapsilosis ATCC 21019 by broth microdilution assay; format: functional; details: Lodderomyces parapsilosis
# Nakaseomyces glabratus = assay: Antifungal activity against Candida glabrata ATCC 34138 by broth microdilution assay; format: functional
# Aspergillus terreus = assay: Antifungal activity against Aspergillus terreus ATCC 28301 by broth microdilution assay; format: functional
# Aspergillus flavus = assay: Antifungal activity against Aspergillus flavus ATCC MYA-1004 by broth microdilution assay; format: functional
# Cryptococcus neoformans = assay: Antifungal activity against Cryptococcus neoformans ATCC 24065 by broth microdilution assay
# Candida albicans [3] = assay: Antifungal activity against systemic Candida albicans ATCC 36082 infection model in ICR mouse assessed as survival at 20 mg/kg, po; format: functional
# Method in brief: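 C. albicans ATCC 36082 given systemically, about 5 × 10⁵ cells per animal. Oral dosing at 20 mg/kg once daily started 2 h post-infection and continued for 7 consecutive days. Read-out was mean survival days, compared against an untreated infected control group.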
# HepG2 [4] = assay: Cytotoxicity against human HepG2 cells by neutral red uptake assay; format: functional
# Method in brief: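 Human hepatoma HepG2 cells; neutral red uptake read-out following a previously described protocol; the value is the CC50 (concentration giving half-maximal cytotoxicity); ketoconazole served as reference agent.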
MIC80 (Clavispora lusitaniae) [µg/mL],MIC80 (Aspergillus niger) [µg/mL],MIC80 (Aspergillus fumigatus) [µg/mL],MIC80 (Candida tropicalis) [µg/mL],MIC80 (Candida albicans [2]) [µg/mL],MIC80 (Pichia kudriavzevii) [µg/mL],MIC80 (Candida parapsilosis) [µg/mL],MIC80 (Nakaseomyces glabratus) [µg/mL],MIC80 (Aspergillus terreus) [µg/mL],MIC80 (Aspergillus flavus) [µg/mL],MIC80 (Cryptococcus neoformans) [µg/mL],Structure (SMILES),inhibition at 50 µM (HepG2 [1]) [%],Survival (Candida albicans [3]) [days],CC50 (HepG2 [4]) [µM]
0.125,> 16,16,1,≤ 0.015,1,0.25,8,> 16,> 16,0.125,Cc1nn([C@H](C)[C@](O)(Cn2cncn2)c2ccc(F)cc2F)c2cccc(F)c12,8.1,,
0.25,> 16,> 16,> 8,≤ 0.015,4,1,8,> 16,> 16,1,Cc1nn([C@H](C)[C@](O)(Cn2cncn2)c2ccc(F)cc2F)c2ccc(C(F)(F)F)cc12,2.9,,

Structure (SMILES),MIC80 (Clavispora lusitaniae) [µg/mL],MIC80 (Aspergillus niger) [µg/mL],MIC80 (Aspergillus fumigatus) [µg/mL],MIC80 (Candida tropicalis) [µg/mL],MIC80 (Candida albicans [2]) [µg/mL],MIC80 (Pichia kudriavzevii) [µg/mL],MIC80 (Candida parapsilosis) [µg/mL],MIC80 (Nakaseomyces glabratus) [µg/mL],MIC80 (Aspergillus terreus) [µg/mL],MIC80 (Aspergillus flavus) [µg/mL],MIC80 (Cryptococcus neoformans) [µg/mL],inhibition at 50 µM (HepG2 [1]) [%],Survival (Candida albicans [3]) [days],CC50 (HepG2 [4]) [µM]
C[C@@H](n1cc2cc(Br)ccc2n1)[C@](O)(Cn1cncn1)c1ccc(F)cc1F,≤ 0.015,1,0.25,≤ 0.015,≤ 0.015,0.125,≤ 0.015,2,0.5,0.5,≤ 0.015,,13.5,141

# Reference: ChEMBL document CHEMBL1139935, “Discovery of novel indazole-linked triazoles as antifungal agents” (2007)
